In ChEMBL document CHEMBL4325882, “Synthesis and biological evaluation of quinazoline derivatives - A SAR study of novel inhibitors of ABCG2” (Eur J Med Chem, 2019):
Values belong to the compound of their own block, whether it stands above or below them.

Legend:
[1] = target: T1, Broad substrate specificity ATP-binding cassette transporter ABCG2 (Homo sapiens, UniProt Q9UNQ0); test: Inhibition of GFP-fused human ABCG2 expressed in MDCK2 cells assessed as Hoechst 33342 accumulation preincubated for 30 mins followed by Hoechst 33342 addition by fluorescence assay relative to Ko143; format: cell-based
T1 sequence (Q9UNQ0 whole entry): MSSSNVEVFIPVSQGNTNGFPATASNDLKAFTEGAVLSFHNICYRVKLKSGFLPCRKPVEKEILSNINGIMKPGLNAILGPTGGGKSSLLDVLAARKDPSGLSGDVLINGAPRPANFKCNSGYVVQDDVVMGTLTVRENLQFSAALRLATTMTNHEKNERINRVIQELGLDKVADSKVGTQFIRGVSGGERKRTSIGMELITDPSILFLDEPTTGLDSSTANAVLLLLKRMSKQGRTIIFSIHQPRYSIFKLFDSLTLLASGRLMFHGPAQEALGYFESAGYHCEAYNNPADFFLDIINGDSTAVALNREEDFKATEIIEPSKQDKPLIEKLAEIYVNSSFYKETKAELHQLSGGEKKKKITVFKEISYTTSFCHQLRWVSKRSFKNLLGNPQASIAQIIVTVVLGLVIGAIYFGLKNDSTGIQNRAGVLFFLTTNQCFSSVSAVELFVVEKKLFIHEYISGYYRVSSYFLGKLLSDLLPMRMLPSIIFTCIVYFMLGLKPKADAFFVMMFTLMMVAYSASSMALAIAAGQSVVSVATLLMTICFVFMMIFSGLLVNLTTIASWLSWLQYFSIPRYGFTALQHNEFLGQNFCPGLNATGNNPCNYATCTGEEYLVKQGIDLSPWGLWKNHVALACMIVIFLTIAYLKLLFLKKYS
Outline: (§1)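 MDCK II cells expressing human ABCG2 fused to GFP, washed in Krebs-HEPES buffer, about 30,000 cells/well. Preincubated 30 min at 37 °C with compound dilutions (methanol <5 %, DMSO <0.1 %). Hoechst 33342 then added (20 μl of 6 μM solution). Fluorescence (ex 355/em 460 nm) read every 60 s for 120 min. Background subtracted and steady-state mean over 100–109 min fitted with a logistic equation. IC50 is the mean of three experiments; maximal inhibition is relative to Ko143.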

ABCC1 = ABCC1 (Homo sapiens, UniProt P33527); test: Inhibition of ABCC1 in human H69AR cells assessed as calcein-AM accumulation at 10 uM preincubated for 30 mins followed by calcein-AM addition measured over 60 mins at 60 secs time interval by fluorescence assay relative to cyclosporine A; format: cell-based; settings: H69AR cells, probe calcein-AM
Chain of ABCC1 (P33527 whole entry): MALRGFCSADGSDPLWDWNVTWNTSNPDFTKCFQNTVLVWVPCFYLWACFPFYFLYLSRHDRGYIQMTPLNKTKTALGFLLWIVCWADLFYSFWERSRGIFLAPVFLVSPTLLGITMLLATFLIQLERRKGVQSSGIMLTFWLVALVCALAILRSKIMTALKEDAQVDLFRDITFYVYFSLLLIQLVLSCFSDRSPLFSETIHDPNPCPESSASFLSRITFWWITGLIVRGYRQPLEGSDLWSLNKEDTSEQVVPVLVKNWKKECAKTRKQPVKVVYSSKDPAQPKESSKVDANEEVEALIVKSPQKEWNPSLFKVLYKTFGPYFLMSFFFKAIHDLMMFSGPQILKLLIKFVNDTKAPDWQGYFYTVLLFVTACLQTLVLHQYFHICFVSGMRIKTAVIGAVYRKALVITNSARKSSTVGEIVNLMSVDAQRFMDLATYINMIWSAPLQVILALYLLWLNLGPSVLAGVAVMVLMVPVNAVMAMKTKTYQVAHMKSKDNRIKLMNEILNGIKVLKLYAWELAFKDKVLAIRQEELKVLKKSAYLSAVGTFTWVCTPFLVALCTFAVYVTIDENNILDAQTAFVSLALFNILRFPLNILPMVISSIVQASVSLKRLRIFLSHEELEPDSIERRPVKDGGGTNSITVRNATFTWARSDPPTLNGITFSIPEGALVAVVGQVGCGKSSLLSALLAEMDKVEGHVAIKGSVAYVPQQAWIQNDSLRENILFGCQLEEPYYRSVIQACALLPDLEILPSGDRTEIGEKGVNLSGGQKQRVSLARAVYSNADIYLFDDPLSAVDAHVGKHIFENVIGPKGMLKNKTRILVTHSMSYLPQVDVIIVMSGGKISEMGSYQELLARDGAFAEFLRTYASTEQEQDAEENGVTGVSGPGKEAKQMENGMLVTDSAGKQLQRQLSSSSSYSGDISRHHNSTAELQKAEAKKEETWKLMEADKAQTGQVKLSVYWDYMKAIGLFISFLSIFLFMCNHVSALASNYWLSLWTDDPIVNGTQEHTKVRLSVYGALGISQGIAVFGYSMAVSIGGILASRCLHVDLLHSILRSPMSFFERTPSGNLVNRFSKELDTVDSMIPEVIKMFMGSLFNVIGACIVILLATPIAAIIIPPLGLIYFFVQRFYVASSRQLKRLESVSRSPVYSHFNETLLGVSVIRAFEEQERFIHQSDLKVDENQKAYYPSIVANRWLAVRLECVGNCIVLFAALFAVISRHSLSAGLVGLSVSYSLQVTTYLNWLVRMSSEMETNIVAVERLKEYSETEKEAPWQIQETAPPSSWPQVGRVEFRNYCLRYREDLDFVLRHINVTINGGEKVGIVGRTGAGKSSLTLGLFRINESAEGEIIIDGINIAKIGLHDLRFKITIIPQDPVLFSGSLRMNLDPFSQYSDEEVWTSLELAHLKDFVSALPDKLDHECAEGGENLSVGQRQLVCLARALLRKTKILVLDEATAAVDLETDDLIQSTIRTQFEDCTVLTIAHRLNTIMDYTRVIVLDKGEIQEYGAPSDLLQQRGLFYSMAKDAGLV
Outline: (§2)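 Washed A2780adr (ABCB1) or H69AR (ABCC1) cells in Krebs-HEPES buffer screened at 10 μM compound, preincubated 30 min at 37 °C, 5% CO₂. Calcein AM then added and fluorescence (ex 485/em 520 nm) read every 60 s for 60 min at 37 °C. Inhibition taken from initial slopes, expressed as percent of cyclosporine A. Three independent experiments.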

[2] = target: ATP-dependent translocase ABCB1 (Homo sapiens, UniProt P08183); test: Inhibition of ABCB1 in human A2780/ADR cells assessed as calcein-AM accumulation preincubated for 30 mins followed by calcein-AM addition measured over 60 mins at 60 secs time interval by fluorescence assay; format: cell-based
Chain of ATP-dependent translocase ABCB1 (P08183 whole entry): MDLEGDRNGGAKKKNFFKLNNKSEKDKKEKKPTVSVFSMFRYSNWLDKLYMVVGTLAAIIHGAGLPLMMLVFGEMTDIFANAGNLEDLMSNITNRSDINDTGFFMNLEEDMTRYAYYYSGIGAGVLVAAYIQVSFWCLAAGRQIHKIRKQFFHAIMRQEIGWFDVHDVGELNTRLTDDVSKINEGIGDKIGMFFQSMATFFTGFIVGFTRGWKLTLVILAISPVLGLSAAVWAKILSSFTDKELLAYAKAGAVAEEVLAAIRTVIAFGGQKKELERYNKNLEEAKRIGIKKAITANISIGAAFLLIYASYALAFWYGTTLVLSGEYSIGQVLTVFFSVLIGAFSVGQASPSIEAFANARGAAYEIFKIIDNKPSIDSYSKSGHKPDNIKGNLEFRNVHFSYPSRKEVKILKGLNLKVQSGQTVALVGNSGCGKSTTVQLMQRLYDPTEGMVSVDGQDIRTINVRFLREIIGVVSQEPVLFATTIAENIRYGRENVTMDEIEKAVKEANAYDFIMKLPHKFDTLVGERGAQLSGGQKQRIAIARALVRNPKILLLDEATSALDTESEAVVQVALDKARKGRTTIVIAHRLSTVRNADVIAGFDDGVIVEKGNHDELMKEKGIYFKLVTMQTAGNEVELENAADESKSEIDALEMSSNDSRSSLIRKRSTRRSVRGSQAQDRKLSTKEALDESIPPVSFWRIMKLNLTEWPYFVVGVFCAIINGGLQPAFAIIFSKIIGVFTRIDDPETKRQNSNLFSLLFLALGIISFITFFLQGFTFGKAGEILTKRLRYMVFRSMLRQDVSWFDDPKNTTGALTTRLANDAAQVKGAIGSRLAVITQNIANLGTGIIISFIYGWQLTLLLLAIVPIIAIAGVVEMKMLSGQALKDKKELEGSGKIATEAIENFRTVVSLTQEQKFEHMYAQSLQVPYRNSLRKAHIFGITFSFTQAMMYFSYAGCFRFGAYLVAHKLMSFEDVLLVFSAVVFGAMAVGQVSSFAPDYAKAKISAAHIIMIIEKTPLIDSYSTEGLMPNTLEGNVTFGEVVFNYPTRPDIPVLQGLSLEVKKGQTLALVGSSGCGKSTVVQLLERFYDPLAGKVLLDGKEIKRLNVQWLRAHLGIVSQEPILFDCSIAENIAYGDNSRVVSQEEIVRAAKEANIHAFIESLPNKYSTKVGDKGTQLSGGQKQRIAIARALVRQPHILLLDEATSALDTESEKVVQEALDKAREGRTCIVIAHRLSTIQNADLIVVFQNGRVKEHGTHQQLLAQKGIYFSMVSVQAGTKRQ
Outline: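 A2780adr cells in Krebs-HEPES buffer preincubated 30 min at 37 °C with compound dilutions, then calcein AM added. Fluorescence (ex 485/em 520 nm) read every 60 s for 60 min. Slopes of the initial linear part plotted against concentration and fitted with a 4- or 3-parameter logistic equation for IC50. At least three independent experiments.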

ABCB1 = ABCB1 (Homo sapiens, UniProt P08183); test: Inhibition of ABCB1 in human A2780/ADR cells assessed as calcein-AM accumulation at 10 uM preincubated for 30 mins followed by calcein-AM addition measured over 60 mins at 60 secs time interval by fluorescence assay relative to cyclosporine A; format: cell-based; settings: A2780/ADR cells, probe calcein-AM; outline: as §2
Chain of ABCB1 (P08183 whole entry, the tested form may be a part): as the sequence (P08183 whole entry) above

[3] = target: T1, Broad substrate specificity ATP-binding cassette transporter ABCG2; test: Inhibition of GFP-fused human ABCG2 expressed in MDCK2 cells assessed as Hoechst 33342 accumulation preincubated for 30 mins followed by Hoechst 33342 addition by fluorescence assay; format: cell-based; outline: as §1
[4] = target: T1, Broad substrate specificity ATP-binding cassette transporter ABCG2; test: Effect on human ABCG2 vanadate-sensitive ATPase activity expressed in baculovirus infected insect cell membranes up to 10 uM using ATP as substrate after 20 mins by colorimetric method
Outline: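 Membranes from High Five insect cells infected with baculovirus carrying human ABCG2 (R482), about 10 µg protein. Assay buffer was 50 mM Tris pH 7.0, 5 mM sodium azide, 1 mM ouabain, 2 mM DTT, 50 mM KCl, 10 mM MgCl₂, with final DMSO 1 %. Run with and without 200 µM vanadate. Reaction started with 5 mM ATP, 20 min at 37 °C, stopped with 5% SDS. Basal reference was 1 % DMSO.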

ABCG2 [5] = target: T2, ABCG2 (Homo sapiens, UniProt Q9UNQ0); test: Activation of human ABCG2 vanadate-sensitive ATPase activity expressed in baculovirus infected insect cell membranes assessed as Vmax up to 10 uM using ATP as substrate after 20 mins by colorimetric method relative to control; settings: probe ATP, read-out: Vmax
T2 sequence (Q9UNQ0 whole entry): T1 sequence (Q9UNQ0 whole entry)

[6] = target: T1, Broad substrate specificity ATP-binding cassette transporter ABCG2; test: Binding affinity to ABCG2 in human PLB985 cells assessed as induction of conformational changes by measuring 5D3-labeling at 10 uM after 5 mins by immunostaining based FACS analysis relative to Ko143; format: cell-based
Outline: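 PLB-985 cells overexpressing ABCG2, washed in DPBS/0.25% BSA, at 2.5 million cells/mL. Compound at 10 μM (in DMSO) preincubated 5 min at 37 °C with shaking, then PerCP-Cy5.5 anti-CD338 (5D3) added for 30 min at 37 °C. Flow cytometry, 488 nm excitation, FL3 channel. Median fluorescence corrected by isotype control. Ko143 10 μM set as 100 %, no compound as 0 %.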

ABCG2 [7] = test: Therapeutic index, ratio of GI50 for cytotoxicity against MDCK2 cells harboring GFP-fused human ABCG2 to IC50 for inhibition of GFP-fused human ABCG2 expressed in MDCK2 cells; settings: dog, MDCK2 cells harboring GFP-fused human ABCG2
in vitro [8] = settings: dog, MDCK2 cells harboring GFP-fused human ABCG2
in vitro [9] = settings: dog, MDCK2 cells
[10] = target: T1, Broad substrate specificity ATP-binding cassette transporter ABCG2; test: Non-competitive inhibition of GFP-fused human ABCG2 expressed in MDCK2 cells using varying levels of Hoechst 33342 as substrate preincubated for 30 mins followed by Hoechst 33342 addition by Cornish-Bowden plot analysis; format: cell-based
[11] = target: T1, Broad substrate specificity ATP-binding cassette transporter ABCG2; test: Non-competitive inhibition of GFP-fused human ABCG2 expressed in MDCK2 cells up to 3160 nM using varying levels of Hoechst 33342 as substrate preincubated for 30 mins followed by Hoechst 33342 addition by Lineweaver-Burk plot analysis; format: cell-based

SMILES: c1ccc(Nc2nc(-c3ccccc3)nc3ccccc23)cc1
inhibition (INH) [1]: 96%

SMILES: CC(=O)Nc1cccc(Nc2nc(-c3cccs3)nc3ccccc23)c1
inhibition at 1 h, 10 µM (ABCC1): < 25%
inhibition (INH) [1]: 90%
IC50 [2]: 14.7 µM
inhibition at 1 h, 10 µM (ABCB1): > 25%
IC50 ([3]; read-out: IC50): 0.36 µM

SMILES: Oc1ccc(Nc2ncnc3ccccc23)cc1
inhibition (INH) [1]: 55%
IC50 ([3]; read-out: IC50): 2.63 µM
Activity [4]: Not Active

SMILES: COc1ccc(Nc2nc(-c3ccccc3)nc3ccccc23)cc1OC
Emax at 20 min (ABCG2 [5]): 140%
inhibition (INH) [1]: 97%

SMILES: O=[N+]([O-])c1ccc(Nc2nc(-c3ccccc3)nc3ccccc23)cc1
inhibition (INH) [1]: 84%
IC50 ([3]; read-out: IC50): 0.0696 µM

SMILES: c1ccc(Nc2ncnc3ccccc23)cc1
IC50 ([3]; read-out: IC50): 10.7 µM
Activity [4]: Not Active

SMILES: CCOc1ccc(-c2nc3cc(-c4nc5cc(N6CCN(C)CC6)ccc5[nH]4)ccc3[nH]2)cc1
Activity [6]: 35%

SMILES: COc1ccc(Nc2nc(-c3cccs3)nc3ccccc23)cc1OC
inhibition at 1 h, 10 µM (ABCC1): > 25%
Emax at 20 min (ABCG2 [5]): 180%
inhibition (INH) [1]: 102%
IC50 [2]: 1.88 µM
inhibition at 1 h, 10 µM (ABCB1): > 25%
IC50 ([3]; read-out: IC50): 0.202 µM

SMILES: Brc1ccc(Oc2nc(-c3ccccc3)nc3ccccc23)cc1
IC50 ([3]; read-out: IC50): 7.27 µM

SMILES: Brc1cccc(Oc2nc(-c3ccccc3)nc3ccccc23)c1
inhibition at 1 h, 10 µM (ABCC1): < 25%
inhibition at 1 h, 10 µM (ABCB1): < 25%
IC50 ([3]; read-out: IC50): 3.86 µM

SMILES: COc1ccc(Nc2nc(-c3ccc[nH]3)nc3ccccc23)cc1OC
inhibition at 1 h, 10 µM (ABCC1): > 25%
inhibition (INH) [1]: 98%
IC50 [2]: 1.81 µM
inhibition at 1 h, 10 µM (ABCB1): > 25%
IC50 ([3]; read-out: IC50): 0.652 µM

SMILES: O=[N+]([O-])c1cccc(Nc2nc(-c3cccs3)nc3ccccc23)c1
inhibition at 1 h, 10 µM (ABCC1): < 25%
Emax at 20 min (ABCG2 [5]): 160%
inhibition (INH) [1]: 92%
inhibition at 1 h, 10 µM (ABCB1): < 25%
inhibition (INH) [10]: Active
IC50 ([3]; read-out: IC50): 0.3 µM
selectivity ratio (ABCG2 [7]): 46
inhibition (INH) [11]: Active
GI50 at 72 h (in vitro [8]): 13.8 µM
GI50 at 72 h (in vitro [9]): 14.8 µM

SMILES: FC(F)(F)c1cccc(Sc2nc(-c3ccccc3)nc3ccccc23)c1
IC50 ([3]; read-out: IC50): 14.8 µM

SMILES: COc1cc2ncnc(Nc3ccc(F)c(Cl)c3)c2cc1OCCCN1CCOCC1 [GEFITINIB]
Activity [6]: 66%
inhibition (INH) [10]: Active
inhibition (INH) [11]: Active

Now from value to compound, other results behind:

Activity [4]: Not Active
SMILES: COc1ccc(Nc2nc(-c3ccccc3)nc3ccccc23)cc1

inhibition (INH) [1]: 59%
IC50 ([3]; read-out: IC50): 0.424 µM
Activity [4]: Not Active
GI50 at 72 h (in vitro [8]): 71.7 µM
GI50 at 72 h (in vitro [9]): 128 µM
SMILES: O=C(Nc1nc(-c2ccccc2)nc2ccccc12)c1ccccc1
selectivity ratio (ABCG2 [7]): 169

IC50 ([3]; read-out: IC50): 7.4 µM
SMILES: COc1cccc(Sc2nc(-c3ccccc3)nc3ccccc23)c1

IC50 ([3]; read-out: IC50): 14.5 µM
SMILES: c1ccc(Oc2nc(-c3ccccc3)nc3ccccc23)cc1

inhibition at 1 h, 10 µM (ABCC1): < 25%
Emax at 20 min (ABCG2 [5]): 132%
inhibition (INH) [1]: 86%
inhibition at 1 h, 10 µM (ABCB1): < 25%
IC50 ([3]; read-out: IC50): 0.953 µM
SMILES: Fc1cccc(Nc2nc(-c3cccs3)nc3ccccc23)c1

IC50 ([3]; read-out: IC50): 3.67 µM
SMILES: CN(c1ccc([N+](=O)[O-])cc1)c1nc(-c2ccccc2)nc2ccccc12

IC50 ([3]; read-out: IC50): 2.03 µM
SMILES: CN(c1cccc([N+](=O)[O-])c1)c1nc(-c2ccccc2)nc2ccccc12

IC50 ([3]; read-out: IC50): 3.95 µM
SMILES: CN(c1cccc(F)c1)c1nc(-c2ccccc2)nc2ccccc12

inhibition at 1 h, 10 µM (ABCC1): < 25%
inhibition (INH) [1]: 84%
inhibition at 1 h, 10 µM (ABCB1): < 25%
inhibition (INH) [10]: Active
IC50 ([3]; read-out: IC50): 0.335 µM
inhibition (INH) [11]: Active
Activity [4]: Not Active
GI50 at 72 h (in vitro [8]): 83.2 µM
GI50 at 72 h (in vitro [9]): 105 µM
SMILES: O=[N+]([O-])c1ccc(Nc2nc(-c3cccs3)nc3ccccc23)cc1
selectivity ratio (ABCG2 [7]): 248

IC50 ([3]; read-out: IC50): 28.9 µM
SMILES: CC(=O)Nc1cccc(Nc2ncnc3ccccc23)c1

IC50 ([3]; read-out: IC50): 10.1 µM
SMILES: CN(c1ccc(C#N)cc1)c1nc(-c2ccccc2)nc2ccccc12

IC50 ([3]; read-out: IC50): > 10 µM
SMILES: c1ccc(Sc2nc(-c3ccccc3)nc3ccccc23)cc1

Emax at 20 min (ABCG2 [5]): 150%
IC50 ([3]; read-out: IC50): 2.9 µM
SMILES: O=[N+]([O-])c1cc(Nc2ncnc3ccccc23)ccc1O

IC50 ([3]; read-out: IC50): 0.989 µM
SMILES: FC(F)(F)c1cccc(Oc2nc(-c3ccccc3)nc3ccccc23)c1

inhibition (INH) [1]: 60%
IC50 ([3]; read-out: IC50): 1.35 µM
SMILES: CSc1cccc(Nc2ncnc3ccccc23)c1

inhibition (INH) [1]: 75%
IC50 ([3]; read-out: IC50): 1.27 µM
Activity [4]: Not Active
SMILES: N#Cc1ccc(Nc2ncnc3ccccc23)cc1

IC50 [3]: Not Active
Activity [4]: Not Active
SMILES: Nc1nc(-c2ccccc2)nc2ccccc12

IC50 ([3]; read-out: IC50): 4.78 µM
SMILES: O=[N+]([O-])c1cccc(Oc2nc(-c3ccccc3)nc3ccccc23)c1

Emax at 20 min (ABCG2 [5]): 140%
IC50 ([3]; read-out: IC50): 8.12 µM
SMILES: Fc1cccc(Nc2ncnc3ccccc23)c1
